Screens: PubChem BioAssay, Broad Institute
Shown are actives, neighbours in structure and some others; about 1.4% of the full set was active somewhere.
ERp5 block = inhibitors of ERp5-driven insulin aggregation, primary screen, biochemical, turbidity, absorbance 650 nm, single point; Protein disulfide-isomerase A6 (Homo sapiens), Q15084; 90 min; inhibition, % at 9.99 µM; 0.05% of 350,000 active;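 active = mean replicate inhibition above about 25%, with every replicate also reaching it, limit read from the data, passing the limit was not always enough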
PDI turbidity = inhibitors of human PDI, primary screen, biochemical, turbidity, single point, plate reader; 0.052% of 350,000 active; PDI insulin aggregation turbidity, A650, 90 min; inhibition, % at 10 µM; AID 588391, 2011; Protein disulfide-isomerase (Homo sapiens), P07237;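 active = mean inhibition across replicates of 30% or more, whatever share of single replicates reach that level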
Target sequence (P07237 whole entry, looked up): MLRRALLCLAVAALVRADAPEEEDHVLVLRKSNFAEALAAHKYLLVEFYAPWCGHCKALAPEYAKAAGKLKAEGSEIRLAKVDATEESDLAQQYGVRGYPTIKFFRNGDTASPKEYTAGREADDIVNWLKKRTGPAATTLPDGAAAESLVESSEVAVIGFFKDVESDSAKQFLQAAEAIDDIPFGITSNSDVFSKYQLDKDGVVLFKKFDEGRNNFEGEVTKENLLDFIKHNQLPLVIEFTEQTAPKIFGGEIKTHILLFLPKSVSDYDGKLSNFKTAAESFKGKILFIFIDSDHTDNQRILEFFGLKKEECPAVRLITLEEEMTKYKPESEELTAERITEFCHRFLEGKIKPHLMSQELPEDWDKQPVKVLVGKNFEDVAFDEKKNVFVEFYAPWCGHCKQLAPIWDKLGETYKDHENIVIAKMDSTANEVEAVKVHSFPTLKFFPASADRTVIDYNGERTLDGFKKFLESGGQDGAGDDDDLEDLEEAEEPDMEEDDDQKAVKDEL
HIV Env fusion = inhibitors of HIV-1 Env-driven cell-cell fusion, primary screen, HeLa-JRFL effector, CEM21 target cells, luciferase; inhibition, % at 12.3 µM; 1.1% of 360,000 active;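 active = mean replicate inhibition score of at least 50 and every replicate individually at or above 50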;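 note: 0% = plate neutral controls and 100% = maraviroc near 300 nM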
FN deposit inh = inhibitors of fibronectin matrix deposition, primary screen, AH1F cells, Alexa488-fibronectin fluorescence, plate reader. AH1F fibroblasts, overnight. inhibition, % at 12.6 µM. 0.086% of 350,000 active;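 active = mean inhibition across replicates of 30% or more, regardless of how many single replicates reach that level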;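 note: positive control wells lacked labelled fibronectin entirely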
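Measured by – fluorescence 485/525 nm · System – AH1F fibroblast monolayer, labelled fibronectin deposition · Amount – 10000 cells per well · Buffer or medium – serum-reduced DMEM (2% serum) · Doses – single dose, pinned · Also added – fluorescent fibronectin at 24 nM final · Schedule – 1 h cell attachment, overnight exposure to compound and label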
GSIS activator = GLuc luminescence reporter in INS-1E cells, primary screen for activators of glucose-dependent secretion of insulin; INS-1E GLuc reporter insulin secretion, 2-3 h; activation, % at 16.6 µM; 0.61% of 370,000 active;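 active = lowest replicate activation of at least 40%, so every replicate reaches that level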;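 note: 0% = median of neutral control wells and 100% = median of IBMX positive control wells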
The depositor's hits bear a star; . = no result given; ! = a repeat was not active; [ ] = another dose, or the depositor's remark.

SMILES	ERp5 block	PDI turbidity	HIV Env fusion	FN deposit inh	GSIS activator
CC1(C(=O)N2CCCCC2)CCN1C(=O)C1(c2ccccc2)CC1 (stereo not given)	6.3	-4.7	4.3	5.2	40.1*
CC(C)CC#Cc1ccc2c(c1)O[C@H](CN(C)S(=O)(=O)c1ccc(F)cc1)[C@H](C)CN([C@@H](C)CO)S2(=O)=O	-2.3	.	61.3*[16.7 µM]	-0.1	5.4
COc1ccc(CN(C)C[C@@H]2Oc3ccc(NC(=O)c4ccncc4)cc3CC(=O)N([C@@H](C)CO)C[C@@H]2C)cc1	2.1	.	-22.6[16.7 µM]	6.0	5.7
C=C1C(=O)[C@]23C[C@H]1CCC2[C@@]1(C)C(C[C@@H]3O)[C@](C)(C(=O)OC)CC[C@@H]1O (stereo not given in full)	5.2	.	21.6	-1.3	86.8*
COc1cccc(NC(=O)Nc2ccc3c(c2)C(=O)N(C)C[C@H](OC)[C@@H](C)CN(CC2CC2)[C@@H](C)CO3)c1	2.9	.	.	0.7	-1.6
COc1cc2c(cc1NC(=O)c1ccc(C)c([N+](=O)[O-])c1)oc1ccccc12	.	-12.5	-28.5	-1.0	53.3*
N#CCc1nn2c(-c3ccccc3)ccnc2c1C#N	1.5	-99.8	1.4	-1.3	45.6*
COc1ccc2c(=O)c3c(=O)n(Cc4ccco4)c(-c4ccc(C)cc4)nc3oc2c1	.	20.8	-111.4	.	.
C[C@@H]1CN([C@H](C)CO)C(=O)c2cc(NC(=O)CCCN(C)C)ccc2O[C@@H]1CN(C)C(=O)NC1CCCCC1	-4.4	.	4.7[16.7 µM]	0.9	16.1
COc1ccc(/C(C)=N/Nc2nc3ccccc3n3cnnc23)cc1OC	2.4	.	13.9	-0.9	44.1*
CN(Cc1ccccc1)C1=CC(=[N+]2CCCC2)CC(C)(C)C1	1.0	4.4	60.4*	-1.5	-59.5
C[C@H]1CN([C@@H](C)CO)C(=O)c2cccc(NS(=O)(=O)c3ccccc3)c2O[C@@H]1CN(C)S(=O)(=O)c1ccc(Cl)cc1	.	.	2.1[16.7 µM]	.	3.3
COCc1c(C#N)c(NCc2cc(OC)c(OC)c(OC)c2)nc(C)c1[N+](=O)[O-]	0.0	-0.9	56.7*	1.6	.
CNC[C@H]1OCc2ccccc2-c2c(n(C)c3ccccc23)C(=O)N([C@@H](C)CO)C[C@H]1C	.	.	.	2.5	6.9
O=C(OCc1ccccc1)/C(=C/c1ccc(Cl)cc1)NC(=O)c1ccccc1Cl	.	2.0	.	.	69.8*
CCOc1ccc(C(=O)Nc2ccc(-c3nc4ccccc4[nH]3)cc2)cc1[N+](=O)[O-]	.	-11.6	7.3	9.6	101.5*
CC(C)Cn1c2c(c(=O)[nH]c1=O)C(C(F)(F)F)(C(F)(F)F)N=C(CCC1CCCCC1)N2	.	-16.2	.	.	54.5*
Cc1ccc(-c2nc3ncccc3o2)cc1NC(=S)NC(=O)c1ccco1	0.0	3.5	-4.4	-11.5	14.2
Cc1noc(C)c1S(=O)(=O)N1CCCCC1c1cc(C(=O)Nc2cccc3c2CCCC3)no1 (stereo not given)	-3.6	6.4	13.2	-9.7	-18.3
COc1ccc(C#Cc2ccc3c(c2)[C@H]2[C@H](CCN2C(=O)C2CC2)[C@@H](CO)N3)cc1	-1.8	.	.	2.5	14.5
COc1ccc(NC(=O)C2CCN(c3nc(C)nc4c3CCC4)CC2)cc1	.	-1.0	54.2*	-1.1	.
CC(Sc1nc2cc([N+](=O)[O-])ccc2n1-c1ccc(F)cc1)C(=O)NCc1ccc2c(c1)OCO2 (stereo not given)	.	3.6	94.0*	-1.6	-25.4
CCOC(=O)N1CCN(C(=O)C[C@H]2C[C@@]3(C(=O)OC)C(=C[C@H](C(C)(C)C)O[C@@H]3C)N(CCC3=CCCCC3)C2=O)CC1	-5.1	.	97.7*	-3.5	.
Nc1nc2ncc(CNc3ccc(C(=O)N[C@@H](CCC(=O)O)C(=O)O)cc3)nc2c(=O)[nH]1	4.2	.	.	.	.
CCCCn1c(-c2ccncc2)nc2c1c(=O)[nH]c(=O)n2CC(C)C	.	2.0	.	.	70.1*
SMILES	ERp5 block	PDI turbidity	HIV Env fusion	FN deposit inh	GSIS activator
CCOc1nc(NC(=O)NS(=O)(=O)c2cccc(Cl)c2)nc(-c2ccccc2)n1	-7.2	-1.9	12.7	-1.4	71.3*
CCNS(=O)(=O)c1ccc(CCC(=O)N2CCN(Cc3ccccc3)CC2)cc1	-0.1	-7.8	-4.5	-1.7	-1.2
COc1cc2ncnc(NCc3ccco3)c2cc1OC	0.8	-1.0	30.4	-1.0	1.7
CC(c1ccco1)N(C(=O)C12CC3(C)CC(C)(CC(C)(C3)C1)C2)c1ccccn1 (stereo not given)	.	4.2	75.7*	-10.1	.
CN1C(=O)c2cc(NC(=O)c3ccccc3)ccc2OC[C@@H]2O[C@H](CC(=O)NC3CCCC3)CC[C@H]21	0.5	.	.	-8.7	-1.9
C[C@H](CO)N1C[C@H](C)[C@H](CN(C)S(=O)(=O)c2cccc(F)c2)Oc2cc(Br)ccc2S1(=O)=O	-5.8	0.8	77.6*![16.7 µM]	4.2	-23.3
CC1(C(=O)NS(=O)(=O)c2ccc(Cl)cc2)CCN1C(=O)Cc1ccccc1 (stereo not given)	3.9	3.1	.	9.4	-2.3
CC(=O)OCCNc1cc(Sc2nc3ccccc3[nH]2)c2nonc2c1[N+](=O)[O-]	.	4.6	-68.3	3.4	121.2*
CCCNC(=O)Cn1sc2nc(C)cc(C)c2c1=O	-2.4	4.8	13.1	-0.1	94.2*
C[C@@H]1CN([C@H](C)CO)C(=O)c2cc(/C=C/c3ccccc3)cnc2O[C@@H]1CN(C)C(=O)CN1CCOCC1	0.6	.	-8.6[16.7 µM]	.	0.1
c1ccc(Nc2ccccc2Nc2ccccn2)nc1	3.2	-0.9	.	.	14.8
Cc1ccc(O)c(CN(C)Cc2cc(C)ccc2O)c1	-5.9	-0.8	-23.8	0.5	.
C[C@@H]1CN([C@@H](C)CO)C(=O)c2cc(NC(=O)Cn3cnnn3)ccc2O[C@H]1CN(C)S(=O)(=O)c1ccc(Cl)cc1	-5.7	.	-20.5[16.7 µM]	.	1.4
Cc1noc(C)c1NC(=O)N(C)C[C@H]1Oc2c(NS(=O)(=O)c3ccccc3)cccc2C(=O)N([C@@H](C)CO)C[C@H]1C	-16.1	.	23.0[16.7 µM]	.	7.8
O=C(Cc1ccccc1)Nc1ncnc2c1C(c1ccccc1)c1c(ccc3ccccc13)O2 (stereo not given)	0.9	-2.0	68.1*	-5.4	18.6
Nc1ncnc2c1nc(Sc1ccc(Cl)cc1)n2[C@@H]1O[C@@H]2COP(=O)(O)O[C@H]2[C@H]1O	0.4	-6.2	14.3	.	64.1*
C[C@H]1CN([C@@H](C)CO)C(=O)Cc2cc(NS(=O)(=O)c3ccc(Cl)cc3)ccc2O[C@@H]1CN(C)Cc1ccc2c(c1)OCO2	-0.3	.	18.4[16.7 µM]	.	-15.1
CN1CCN(C(=O)C[C@@H]2CC[C@H](NC(=O)Nc3ccccc3F)[C@H](CO)O2)CC1	-9.5	.	15.9[16.7 µM]	-8.5	-7.3
O=C(O)C[C@@H]1C=C[C@H](NC(=O)Nc2ccccc2)[C@@H](CO)O1	1.3	.	-3.8[16.7 µM]	-2.9	11.2
COc1ccc(OCC(=O)Nc2ccc(N3CCN(C(=O)c4ccccc4)CC3)c(Cl)c2)cc1	-2.1	-0.3	61.9*	.	7.4
C[C@@H]1CN([C@@H](C)CO)C(=O)c2cc(NC(=O)CCC(F)(F)F)ccc2O[C@@H](C)CCCCO[C@H]1CN(C)CC1CCCCC1	.	.	20.2[16.7 µM]	.	12.3
